Measured values gathered from unrelated publications.
Compare with care: the assays were run in different laboratories.
Effect on: enzyme activity
Mode: inhibitor
KIT: Mast/stem cell growth factor receptor Kit (KIT, Homo sapiens, UniProt P10721)
KIT D816V: Mast/stem cell growth factor receptor Kit (KIT, Homo sapiens, UniProt P10721, D816V)

Structure (SMILES)	target	test	conditions	inhibition [%]
CNC(=O)c1cc2c(Oc3ccc(NC(=O)C4(C(=O)Nc5ccc(F)cc5)CC4)cc3)ccnc2cc1OC	Mast/stem cell growth factor receptor Kit (KIT, Homo sapiens, UniProt P10721, V560G)	radiometric	1 µM	92
COc1cc2nccc(Oc3ccc(NC(=O)c4c5n(n(-c6ccc(F)cc6)c4=O)CCCC5)cc3)c2cc1OC	KIT		0.1 µM	-1
COc1cc(-c2cc(-c3ccc(N4CCNCC4)cc3)cnc2N)cc(OC)c1OC	Mast/stem cell growth factor receptor Kit (KIT, Homo sapiens, UniProt P10721, T670I)		0.1 µM	3
CN(C)C1CCN(CC#Cc2nn(C3CCCC3)c3nc(NCc4ccccc4)ncc23)C1 (centres unmarked)	KIT	FRET	10 µM	11
CC/C(=N\NC(=O)NCc1cccc(O)c1)c1ccc(O)c(C)c1O	Mast/stem cell growth factor receptor Kit (KIT, Homo sapiens, UniProt P10721, V654A)		0.1 µM	-0.5
COc1cc2ncnc(Nc3ccc(Oc4ccccc4)c(C)c3C)c2cc1OC	KIT		1 µM	8
C=CC(=O)Nc1cc(Nc2nccc(Nc3cc(Cl)c(F)cc3C(C)(C)O)n2)c(OC)cc1N1CC[C@@H](N(C)C)C1	KIT		1 µM	2
O=C(CSc1nc2nccnc2c(=O)n1CCc1ccccc1)Nc1nccs1	KIT D816V		10 µM	6
COc1cc2ncnc(Nc3ccc(Oc4ccccc4)cc3C)c2cc1OC	KIT		1 µM	-1
CS(=O)(=O)Nc1cccc(-c2csc(NC(=O)CSc3nc4nccnc4c(=O)n3CCc3ccccc3)n2)c1	KIT D816V		10 µM	-1
CCOc1cc(-c2nncn2C)ccc1Nc1ncc2cc(C)nc(NCC(C)(C)C)c2n1	KIT	FRET	1 µM	< 15
